Data: ChEMBL document CHEMBL1629555, “Antimalarial activity of phenylthiazolyl-bearing hydroxamate-based histone deacetylase inhibitors” (Antimicrob Agents Chemother, 2008)
Calls of active or inactive are those of the source. The rule behind the calls is not given here.

What was measured:
Plasmodium falciparum [1] = test: Antimalarial activity against drug-resistant Plasmodium falciparum D6 infected in Aotus lemurinus lemurinus monkey; type: functional, organism-based
Plasmodium falciparum [2] = test: Antimalarial activity against drug-resistant Plasmodium falciparum TM91C235; type: functional, organism-based
Plasmodium falciparum [3] = test: Antimalarial activity against drug-resistant Plasmodium falciparum TM90C2A; type: functional, organism-based
[4] = Cytotoxicity against african green monkey Vero cells by MTT assay; type: cell-based; conditions: chlorocebus sabaeus, read-out: LC50 (the source's name)
[5] = Selectivity index, ratio of LC50 for mouse RAW264.7 cells to IC50 for Plasmodium falciparum; conditions: raw264.7
Plasmodium falciparum [6] = test: Antimalarial activity against Plasmodium falciparum at 10 nM after 3.5 hrs; type: functional, organism-based
Procedure, shortened: (§1)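 Infected erythrocytes were exposed to compound for 3.5 h, washed, and returned to culture. Parasite growth was compared with matched controls after 48 h.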

Plasmodium falciparum [7] = test: Antimalarial activity against Plasmodium falciparum at 1 nM assessed as parasite growth after 3.5 hrs; type: functional; procedure, shortened: as §1
Plasmodium berghei [8] = test: Antimalarial activity against Plasmodium berghei infected in mouse assessed as parasitemia level at split dose of 40 mg/kg/day, po for 3 days measured on day 6 relative to control; type: functional
Procedure, shortened: (§2)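 Blood-stage P. berghei model: mice inoculated ip with 10^6 parasitized erythrocytes. Oral treatment for 3 days, with the daily dose split, in hydroxyethylcellulose-Tween 20 vehicle. Day-6 parasitemia expressed as a fraction of control parasitemia.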

Plasmodium berghei [9] = test: Antimalarial activity against Plasmodium berghei infected in mouse assessed as parasitemia level at split dose of 640 mg/kg/day, po for 3 days measured on day 6 relative to control; type: functional; procedure, shortened: as §2
Plasmodium berghei [10] = test: Antimalarial activity against Plasmodium berghei infected in mouse assessed as parasitemia level at single dose of 20 mg/kg/day, po for 3 days measured on day 6 relative to control; type: functional
Procedure, shortened: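 Mice infected intraperitoneally with 10^6 P. berghei-parasitized erythrocytes. Drug given orally once daily on days 3, 4 and 5 post-infection in hydroxyethylcellulose-Tween 20 vehicle, 5 mice per dose group. Parasitemia measured on day 6 and expressed as a fraction of untreated control parasitemia.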

Mus musculus [11] = test: Toxicity in Plasmodium berghei-infected mouse assessed as mortality at split dose of 80 mg/kg/day, po for 3 days; type: organism-based; design: route oral; conditions: in vivo, 72 h
Mus musculus [12] = test: Toxicity in Plasmodium berghei-infected mouse assessed as mortality at split dose of 160 mg/kg/day, po for 3 days; type: organism-based; design: route oral; conditions: in vivo, 72 h
Mus musculus [13] = test: Toxicity in Plasmodium berghei-infected mouse assessed as mortality at split dose of 640 mg/kg/day, po for 3 days; type: organism-based; design: route oral; conditions: in vivo, 72 h
Plasmodium berghei [14] = test: Antimalarial activity against Plasmodium berghei infected in mouse assessed as parasitemia level at 32 mg/kg/day for 3 days measured on day 6 in presence of 3.6 mg/kg/day chloroquine (reference value: 37%); type: functional
Procedure, shortened: (§3)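 Mice were infected ip with 10^6 P. berghei-parasitized erythrocytes. The compound was given orally once daily on days 3, 4 and 5 post-infection in hydroxyethylcellulose-Tween 20 vehicle, alone or together with chloroquine, with 5 mice per dose group. Parasitemia (%) was read on days 3 and 6, and cures were counted as animals cured out of 5.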

Plasmodium berghei [15] = test: Antimalarial activity against Plasmodium berghei infected in mouse assessed as parasitemia level at 3.2 mg/kg/day for 3 days measured on day 6 in presence of 4 mg/kg/day chloroquine (reference value: 37%); type: functional
Plasmodium berghei [16] = test: Antimalarial activity against Plasmodium berghei infected in mouse assessed as effect on cure rate at 32 mg/kg/day for 3 days measured on day 6 in presence of 3.6 mg/kg/day chloroquine; type: functional, organism-based; procedure, shortened: as §3
Mus musculus [17] = test: Toxicity in Plasmodium berghei-infected mouse assessed as mortality at split dose of 130 mg/kg/day, po for 7 days; type: organism-based; design: route oral; conditions: in vivo, 168 h
Plasmodium falciparum [18] = test: Antimalarial activity against chloroquine-resistant Plasmodium falciparum FVO infected in Aotus lemurinus […] monkey assessed as reduction in parasitemia at 16 mg/kg/day, po for 3 days; type: functional, organism-based
[19] = Cmax in ICR mouse at 50 mg/kg/day, po by LC/MS analysis; type: ADME, organism-based; design: dose 50 mg/kg/day, route oral; conditions: in vivo
Procedure, shortened: (§4)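 Male ICR mice, 8 weeks old, got one 50 mg/kg dose either orally or subcutaneously, with three groups of six mice per route. One mouse per group was killed at 15, 30 and 60 min and at 3, 6 and 24 h. Plasma was deproteinized with 2 volumes of acetonitrile and analysed by LC-MS/MS on a C18 column against 0–500 ng/ml standards, with parent and acid metabolite measured in the same sample. Each six-mouse group was treated as one "animal" and fitted to a two-compartment model. AUC was taken by the linear trapezoidal rule extrapolated to infinity, and Cmax and Tmax were read per "animal".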

[20] = Cmax in ICR mouse at 50 mg/kg/day, sc by LC/MS analysis; type: ADME, organism-based; design: dose 50 mg/kg/day, route subcutaneous; conditions: in vivo; procedure, shortened: as §4
[21] = Half life in ICR mouse at 50 mg/kg/day, po by LC/MS analysis; type: ADME, organism-based; design: route oral; conditions: in vivo; procedure, shortened: as §4
Plasmodium berghei [22] = test: Antimalarial activity against Plasmodium berghei infected in mouse assessed as effect on cure rate at 160 mg/kg/day for 3 days; type: functional, organism-based; procedure, shortened: as §3
Plasmodium berghei [23] = test: Antimalarial activity against Plasmodium berghei infected in mouse assessed as effect on cure rate at 3.2 mg/kg/day for 3 days; type: functional, organism-based
Plasmodium falciparum [24] = test: Antimicrobial activity against Plasmodium falciparum D6 infected in Aotus lemurinus lemurinus monkey at […] in presence of 4 mg/kg chloroquine; type: functional
Plasmodium berghei [25] = test: Antimalarial activity against Plasmodium berghei infected in mouse assessed as parasitemia level at 160 mg/kg/day for 3 days measured on day 3 in presence of 2 […] chloroquine (reference value: 0.46%); type: functional; procedure, shortened: as §3
[26] = molecular target: T1, Histone deacetylase (Plasmodium falciparum 3D7) (UniProt Q7K6A1); test: Inhibition of Plasmodium falciparum 3D7 histone deacetylase infected in human erythrocytes assessed as alteration of histone H3 acetylation after 3.5 hrs by SDS-PAGE; type: cell-based
T1 sequence (whole entry): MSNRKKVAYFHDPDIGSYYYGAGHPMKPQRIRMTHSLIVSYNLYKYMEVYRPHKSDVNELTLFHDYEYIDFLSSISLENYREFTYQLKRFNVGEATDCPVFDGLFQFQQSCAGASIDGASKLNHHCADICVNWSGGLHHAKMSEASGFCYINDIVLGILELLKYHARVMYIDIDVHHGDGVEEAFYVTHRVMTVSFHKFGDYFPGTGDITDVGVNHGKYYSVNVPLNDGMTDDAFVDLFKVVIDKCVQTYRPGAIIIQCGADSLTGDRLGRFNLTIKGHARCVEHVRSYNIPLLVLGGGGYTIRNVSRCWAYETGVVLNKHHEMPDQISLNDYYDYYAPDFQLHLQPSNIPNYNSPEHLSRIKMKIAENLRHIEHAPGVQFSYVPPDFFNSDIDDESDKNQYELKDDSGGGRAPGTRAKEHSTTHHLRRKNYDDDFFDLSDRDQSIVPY
Procedure, shortened: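 About 3 × 10^9 erythrocytes infected with late-trophozoite P. falciparum 3D7 were exposed to compound or to DMSO vehicle for 3.5 h at 37°C, and an untreated sample was taken at the start. Histones were extracted, about 6 × 10^8 parasites were loaded per lane on SDS–15% PAGE, and loading was checked by silver stain. Western blots were probed with anti-tetraacetyl-H4 and anti-diacetyl-H3 antisera and detected by ECL.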

Plasmodium berghei [27] = test: Antimalarial activity against Plasmodium berghei infected in mouse assessed as parasitemia level at 3.2 mg/kg/day for 3 days measured on day 3 in presence of 4 mg/kg/day chloroquine (reference value: 0.46%); type: functional

Nc1cccc(-c2csc(NC(=O)CCCCCCC(=O)NO)n2)c1
IC50 (Plasmodium falciparum [1]): 0.8 nM
IC50 (Plasmodium falciparum [2]): 1.5 nM
IC50 (Plasmodium falciparum [3]): 0.6 nM
CC50 [4]: 950 nM
selectivity ratio [5]: 1080
Activity (Plasmodium falciparum [6]): Active
Activity (Plasmodium falciparum [7]): <=40%
fold change (FC) (Plasmodium berghei [8]): 0.32
fold change (FC) (Plasmodium berghei [9]): 0.001
fold change (FC) (Plasmodium berghei [10]): 0.57
Activity (Mus musculus [11]): Non-toxic
Activity (Mus musculus [12]): Non-toxic
Activity (Mus musculus [13]): Non-toxic
Activity (Plasmodium berghei [14]): 0.08%
Activity (Plasmodium berghei [15]): 0.029%
Activity (Plasmodium berghei [16]): inactive
Activity (Mus musculus [17]): Non-toxic
inhibition (Plasmodium falciparum [18]): inactive
Cmax [19]: 2500 ng/mL
Cmax [20]: 403 ng/mL
half-life [21]: 3.5 h
Activity (Plasmodium berghei [22]): inactive
Activity (Plasmodium berghei [23]): inactive
fractional inhibitory concentration index (FICI) (Plasmodium falciparum [24]): 2.2
Activity (Plasmodium berghei [25]): 0.5%
inhibition [26]: Dose-dependent effect
Activity (Plasmodium berghei [27]): 0.6%
